Measurements: ChEMBL document CHEMBL5131404, “Lipophilic quinolone derivatives: Synthesis and in vitro antibacterial evaluation” (2022)
≈ marks a conversion by molar mass, not a printed value.

Columns and labels:
Format in all cases: functional
Neisseria gonorrhoeae [1] = experiment: Antibacterial activity against Neisseria gonorrhoeae ATCC 19424
Method in brief: (§1)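 Agar dilution MIC. Strains were cultured on GC agar with 2% v/v Vitox and 1% haemoglobin. Suspensions of 10^5 CFU/mL were spotted in duplicate onto the same supplemented GC agar containing various compound concentrations, then incubated 24-48 h at 37°C in 5% CO2. The MIC is the lowest concentration inhibiting growth, from at least three independent experiments.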

Streptococcus pneumoniae = experiment: Antibacterial activity against Streptococcus pneumoniae ATCC 49169
Method in brief: (§2)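 Broth microdilution MIC following CLSI guidelines. Strains were grown on Mueller-Hinton agar beforehand. The MIC is the lowest compound concentration that inhibits bacterial growth, determined at least three times in independent experiments.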

Staphylococcus aureus [2] = experiment: Antibacterial activity against Staphylococcus aureus ATCC 29213; method in brief: as §2
Escherichia coli [3] = experiment: Antibacterial activity against Escherichia coli ATCC 35218; method in brief: as §2
Pseudomonas aeruginosa [4] = experiment: Antibacterial activity against Pseudomonas aeruginosa ATCC 27853; method in brief: as §2
Staphylococcus aureus [5] = experiment: Antibacterial activity against methicillin-resistant Staphylococcus aureus 197
Method in brief: (§3)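 Strains grown on Mueller-Hinton agar. MIC by broth microdilution following CLSI guidelines, taken as the lowest concentration inhibiting bacterial growth. Determined at least three times in independent experiments.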

Staphylococcus aureus [6] = experiment: Antibacterial activity against methicillin-resistant Staphylococcus aureus 196; method in brief: as §3
Escherichia coli [7] = experiment: Antibacterial activity against Escherichia coli 202; method in brief: as §2
Pseudomonas aeruginosa [8] = experiment: Antibacterial activity against Pseudomonas aeruginosa 143; method in brief: as §2
Pseudomonas aeruginosa [9] = experiment: Antibacterial activity against Pseudomonas aeruginosa 142; method in brief: as §2
Acinetobacter baumannii [10] = experiment: Antibacterial activity against Acinetobacter baumannii 140; method in brief: as §2
Acinetobacter baumannii [11] = experiment: Antibacterial activity against Acinetobacter baumannii 139; method in brief: as §2
Acinetobacter baumannii [12] = experiment: Antibacterial activity against Acinetobacter baumannii ATCC 19606; method in brief: as §2
Escherichia coli [13] = experiment: Antibacterial activity against Escherichia coli 203; method in brief: as §2
Neisseria gonorrhoeae [14] = experiment: Antibacterial activity against Neisseria gonorrhoeae WHO C; method in brief: as §1
Neisseria gonorrhoeae [15] = experiment: Antibacterial activity against Neisseria gonorrhoeae WHO E; method in brief: as §1
Neisseria gonorrhoeae [16] = experiment: Antibacterial activity against Neisseria gonorrhoeae WHO M
Method in brief: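 Agar dilution on GC agar base with 2% v/v Vitox and 1% haemoglobin containing graded compound concentrations. Suspensions at 10^5 CFU/mL spotted in duplicate. Incubation 24-48h, 37°C, 5% CO2. MIC taken as the lowest concentration inhibiting growth, determined at least three times in independent experiments.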

Neisseria gonorrhoeae [17] = experiment: Antibacterial activity against Neisseria gonorrhoeae Barla194; method in brief: as §1
Neisseria gonorrhoeae [18] = experiment: Antibacterial activity against Neisseria gonorrhoeae WHO A; method in brief: as §1
Neisseria gonorrhoeae [19] = experiment: Antibacterial activity against Neisseria gonorrhoeae WHO G; method in brief: as §1
Neisseria gonorrhoeae [20] = experiment: Antibacterial activity against Neisseria gonorrhoeae WHO Z; method in brief: as §1
Neisseria gonorrhoeae [21] = experiment: Antibacterial activity against Neisseria gonorrhoeae WHO O; method in brief: as §1
Neisseria gonorrhoeae [22] = experiment: Antibacterial activity against Neisseria gonorrhoeae WHO B; method in brief: as §1
Neisseria gonorrhoeae [23] = experiment: Antibacterial activity against Neisseria gonorrhoeae WHO K; method in brief: as §1
Neisseria gonorrhoeae [24] = experiment: Antibacterial activity against Neisseria gonorrhoeae WHO Q; method in brief: as §1

Structure (SMILES) | MIC (Neisseria gonorrhoeae [1]) | MIC (Streptococcus pneumoniae) | MIC (Staphylococcus aureus [2]) | MIC (Escherichia coli [3]) | MIC (Pseudomonas aeruginosa [4]) | MIC (Staphylococcus aureus [5]) | MIC (Staphylococcus aureus [6]) | MIC (Escherichia coli [7]) | MIC (Pseudomonas aeruginosa [8]) | MIC (Pseudomonas aeruginosa [9]) | MIC (Acinetobacter baumannii [10]) | MIC (Acinetobacter baumannii [11]) | MIC (Acinetobacter baumannii [12]) | MIC (Escherichia coli [13]) | further results
CCCCC(CC)CN1CCN(c2c(F)cc3c(=O)c(C(=O)O)cn(C4CC4)c3c2OC)CC1 (stereo not given) | > 32 µg/mL | 2 µg/mL (≈ 4.22 µM) | 32 µg/mL (≈ 67.6 µM) | ≥ 64 µg/mL | – | – | – | – | – | – | – | – | – | – | –
CCCCCCCN1CCN(c2c(F)cc3c(=O)c(C(=O)O)cn(C4CC4)c3c2OC)CC1 | 0.25 µg/mL (≈ 0.544 µM) | 4 µg/mL (≈ 8.7 µM) | 1 µg/mL (≈ 2.18 µM) | 1 µg/mL (≈ 2.18 µM) | 64 µg/mL (≈ 139 µM) | 8 µg/mL (≈ 17.4 µM) | 2 µg/mL (≈ 4.35 µM) | 2 µg/mL (≈ 4.35 µM) | > 64 µg/mL | > 64 µg/mL | 64 µg/mL (≈ 139 µM) | 4 µg/mL (≈ 8.7 µM) | 8 µg/mL (≈ 17.4 µM) | > 64 µg/mL | –
CCCCCCCCCCCCN1CCN(c2c(F)cc3c(=O)c(C(=O)O)cn(C4CC4)c3c2OC)CC1 | 0.12 µg/mL (≈ 0.227 µM) | 4 µg/mL (≈ 7.55 µM) | 32 µg/mL (≈ 60.4 µM) | 64 µg/mL (≈ 121 µM) | > 64 µg/mL | ≥ 64 µg/mL | ≥ 64 µg/mL | 32 µg/mL (≈ 60.4 µM) | > 64 µg/mL | > 64 µg/mL | 64 µg/mL (≈ 121 µM) | ≥ 64 µg/mL | 64 µg/mL (≈ 121 µM) | > 64 µg/mL | –
CCCCCCCC(=O)N1CCN(c2c(F)cc3c(=O)c(C(=O)O)cn(C4CC4)c3c2OC)CC1 | 1 µg/mL (≈ 2.05 µM) | 0.5 µg/mL (≈ 1.03 µM) | 1 µg/mL (≈ 2.05 µM) | ≥ 64 µg/mL | – | – | – | – | – | – | – | – | – | – | –
CCCCCCCCN1CCN(c2c(F)cc3c(=O)c(C(=O)O)cn(C4CC4)c3c2OC)CC1 | 0.25 µg/mL (≈ 0.528 µM) | 32 µg/mL (≈ 67.6 µM) | 4 µg/mL (≈ 8.45 µM) | ≥ 64 µg/mL | > 64 µg/mL | 8 µg/mL (≈ 16.9 µM) | 4 µg/mL (≈ 8.45 µM) | 2 µg/mL (≈ 4.22 µM) | > 64 µg/mL | > 64 µg/mL | 64 µg/mL (≈ 135 µM) | 16 µg/mL (≈ 33.8 µM) | 16 µg/mL (≈ 33.8 µM) | > 64 µg/mL | MIC (Neisseria gonorrhoeae [14]): 0.5 µg/mL (≈ 1.06 µM); MIC (Neisseria gonorrhoeae [15]): 0.03 µg/mL (≈ 0.0633 µM); MIC (Neisseria gonorrhoeae [16]): 16 µg/mL (≈ 33.8 µM); MIC (Neisseria gonorrhoeae [17]): 128 µg/mL (≈ 270 µM); MIC (Neisseria gonorrhoeae [18]): 0.03 µg/mL (≈ 0.0633 µM); MIC (Neisseria gonorrhoeae [19]): 0.25 µg/mL (≈ 0.528 µM); MIC (Neisseria gonorrhoeae [20]): > 32 µg/mL; MIC (Neisseria gonorrhoeae [21]): 0.03 µg/mL (≈ 0.0633 µM); MIC (Neisseria gonorrhoeae [22]): 0.12 µg/mL (≈ 0.253 µM); MIC (Neisseria gonorrhoeae [23]): 256 µg/mL (≈ 541 µM); MIC (Neisseria gonorrhoeae [24]): 0.5 µg/mL (≈ 1.06 µM)
CCCCCCCCCCCCCCN1CCN(c2c(F)cc3c(=O)c(C(=O)O)cn(C4CC4)c3c2OC)CC1 | 0.12 µg/mL (≈ 0.215 µM) | 8 µg/mL (≈ 14.3 µM) | 32 µg/mL (≈ 57.4 µM) | 32 µg/mL (≈ 57.4 µM) | > 64 µg/mL | > 64 µg/mL | > 64 µg/mL | 64 µg/mL (≈ 115 µM) | > 64 µg/mL | > 64 µg/mL | ≥ 64 µg/mL | ≥ 64 µg/mL | 64 µg/mL (≈ 115 µM) | > 64 µg/mL | –
